This note sets out measurements from ChEMBL document CHEMBL1155362, “Synthesis, characterization and derivatization of some novel types of mono- and bis-imidazolidineiminothiones and imidazolidineiminodithiones with antitumor, antiviral, antibacterial and antifungal activities--part I” (Eur J Med Chem, 2009).

The test system of assay [1] is Bacillus subtilis. The assay is described as follows: Antibacterial activity against Bacillus subtilis NCIB 3610 at 1 mg/ml by agar disk diffusion assay. The format is functional. In general terms: In agar diffusion tests the substance spreads into inoculated agar from a disc or well.
Assay [2] concerns Bacillus subtilis. The assay can be described thus: Antibacterial activity against Bacillus subtilis NCIB 3610 at 2.5 mg/ml by agar disk diffusion assay. The format is functional.
The test system of assay [3] is Bacillus subtilis. The assay can be described thus: Antibacterial activity against Bacillus subtilis NCIB 3610 at 5 mg/ml by agar disk diffusion assay. The format is functional.
Assay [4] has as its system Pseudomonas aeruginosa. The assay can be described thus: Antibacterial activity against Pseudomonas aeruginosa NCIB 9016 at 2.5 mg/ml by agar disk diffusion assay. In kind it is functional.
For assay [5], the system named is Pseudomonas aeruginosa. The assay can be described thus: Antibacterial activity against Pseudomonas aeruginosa NCIB 9016 at 1 mg/ml by agar disk diffusion assay. The format is functional.
The subject of assay [6] is Candida albicans. The assay is described as follows: Antifungal activity against Candida albicans IMRU 3669 at 5 mg/ml by agar disk diffusion assay. The format is functional. To be noted: Candida albicans, IMRU 3669; read-out: DIZ. In short, it runs like this:
(§1)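 Fungi maintained on Czapek's Dox agar; agar well diffusion with 1 cm wells and […] of each concentration (1, 2.5, 5 mg/mL) in DMF; inhibition zone diameter measured.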

Assay [7] deals with Salmonella typhi. The assay can be described thus: Antibacterial activity against Salmonella typhi NCIMB 9331 at 5 mg/ml by agar disk diffusion assay. The format is functional, Salmonella enterica subsp. enterica serovar Typhi. To be noted: Salmonella enterica, read-out: DIZ.
Assay [8] concerns Staphylococcus aureus. The assay can be described thus: Antibacterial activity against Staphylococcus aureus NCTC 7447 at 5 mg/ml by agar disk diffusion assay. In kind it is functional. To be noted: read-out: DIZ.
Assay [9] deals with Escherichia coli. The assay is described as follows: Antibacterial activity against Escherichia coli NCTC 10416 at 5 mg/ml by agar disk diffusion assay. The format is functional. To be noted: read-out: DIZ.
Assay [10] concerns Bacillus subtilis. The assay is described as follows: Antibacterial activity against Bacillus subtilis NCTC 1040 at 5 mg/ml by agar disk diffusion assay. The format is functional. To be noted: read-out: DIZ.
Assay [11] in a line: Antitumor activity against mouse EAC cells assessed as inhibition of cell viability at 100 ug/ml after 2 hrs by trypan blue exclusion assay. The format is functional. To be noted: Ehrlich. In short, it runs like this:
(§2)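 EAC cells aspirated from ascitic fluid of inoculated mice and diluted in saline; 0.1 mL cell suspension, 0.8 mL RPMI 1640 and 0.1 mL compound (25, 50 or 100) incubated 2 h at 37 °C; non-viable cells counted by trypan blue exclusion; % non-viable = dead/total × 100.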

Assay [12] concerns HepG2. The assay can be described thus: Cytotoxicity against human HepG2 cells assessed as surviving fraction after 48 hrs by SRB assay. In kind it is functional, cell-based. The method, boiled down: (§3)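 Cells seeded at 10⁴ cells/well and left 24 h to attach, then exposed to […] in triplicate wells per dose. Incubation 48 h, 37 °C, 5% CO₂. Cells fixed and stained with sulforhodamine B, excess dye removed with acetic acid, bound dye taken up in Tris EDTA and read on an ELISA reader. Surviving fraction plotted against concentration.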
(In general: The SRB assay estimates cell density from bound dye.)

Assay [13] is described as follows: Antitumor activity against mouse EAC cells assessed as inhibition of cell viability at 50 ug/ml after 2 hrs by trypan blue exclusion assay. The format is functional. To be noted: Ehrlich. In short, it runs like this: as §2
The subject of assay [14] is MCF7. The assay can be described thus: Cytotoxicity against human MCF7 cells assessed as surviving fraction after 48 hrs by SRB assay. In kind it is functional, cell-based. In short, it runs like this: as §3
In assay [15] the test system is HCT-116. The assay can be described thus: Cytotoxicity against human HCT116 cells assessed as surviving fraction after 48 hrs by SRB assay. The format is functional, cell-based. To be noted: hct-116. The method, boiled down:
as §3

The nature of assay [16]: Antitumor activity against mouse EAC cells assessed as inhibition of cell viability at 25 ug/ml after 2 hrs by trypan blue exclusion assay. The format is functional. To be noted: Ehrlich. In short, it runs like this:
as §2

For assay [17], the system named is U-251. The assay is described as follows: Cytotoxicity against human U251 cells assessed as surviving fraction after 48 hrs by SRB assay. The format is functional, cell-based. To be noted: u-251. In short, it runs like this:
as §3

The subject of assay [18] is HeLa. The assay is described as follows: Cytotoxicity against human HeLa cells assessed as surviving fraction after 48 hrs by SRB assay. The format is functional, cell-based. In short, it runs like this:
as §3

In assay [19] the test system is Human alphaherpesvirus 1. The assay is described as follows: Antiviral activity against HSV1 infected african green monkey Vero cells at 10^-4 dilution of 5 mg/ml by plaque formation assay. In kind it is functional. In short, it runs like this:
(§4)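 Compound dilutions prepared from a 5 mg/mL DMSO stock, using the maximum non-toxic dilution for Vero cells over 3 days; 0.1 mL virus (10³) mixed with 0.1 mL compound for 1 h at room temperature; mixture inoculated onto washed Vero monolayers in 12-well plates and adsorbed at 37 °C; 2× MEM/agarose overlay applied; read-out % reduction in plaque count versus untreated virus control.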

Assay [20] deals with Hepatovirus A. The assay is described as follows: Antiviral activity against Hepatitis A virus infected african green monkey Vero cells at 10^-4 dilution of 5 mg/ml by plaque formation assay. The format is functional. In short, it runs like this:
as §4

Assay [21] deals with Aspergillus niger. The assay is described as follows: Antifungal activity against Aspergillus niger IMI 31726 at 5 mg/ml by agar disk diffusion assay. In kind it is functional. To be noted: read-out: DIZ.
The test system of assay [22] is Coxsackievirus B4. The assay is described as follows: Antiviral activity against Coxsackievirus B4 infected african green monkey Vero cells at 10^-4 dilution of 5 mg/ml by plaque formation assay. The format is functional, organism-based. In short, it runs like this: as §4
Assay [23] relates to Candida albicans. The assay is described as follows: Antifungal activity against Candida albicans IMRU 3669 at 2.5 mg/ml by agar disk diffusion assay. The format is functional. To be noted: read-out: DIZ. The method, boiled down:
as §1

In assay [24] the test system is Pseudomonas aeruginosa. The assay can be described thus: Antibacterial activity against Pseudomonas aeruginosa NCIB 9016 at 5 mg/ml by agar disk diffusion assay. In kind it is functional. To be noted: Pseudomonas aeruginosa, NCIB 9016; read-out: DIZ.
[25] abbreviates: Bacillus subtilis, NCIB 3610, read-out: DIZ.
Where [26] appears, read: Pseudomonas aeruginosa, NCIB 9016, read-out: DIZ.

Values after ≈ are worked out from the molar mass of the structure shown. Active and inactive are the calls of the source. The calls are words filed in the database; no cut-off is given here.

For the compound `CCN(CC)CC.N#CC(=S)Nc1ccc(Cl)c(Cl)c1`, the “diameter of the inhibition zone (DIZ)” value in assay [1] was determined as 15 mm; in assay [2], 16 mm; in assay [3], 17 mm; in assay [4] it was 16 mm; in [5], 13 mm.

On to `N=C1C(=S)N(c2ccc(Br)cc2)C(=O)N1c1cc(Cl)c(Cl)cc1Cl`, for which the zone of inhibition at 5000 µg/mL is 14 mm in assay [6]; 18 mm in assay [7]; 16.5 mm in assay [8]; 16 mm in assay [9]; 16 mm in [10].

The inhibition is how much of the control response was suppressed. What is called IC50 is the concentration that inhibits the measured activity by half. For `Cc1ccc(-n2c(=O)n(-c3ccc(Cl)cc3)c3nc4cc(C)ccc4nc32)cc1`, the inhibition at 100 µg/mL in [11] was 90%. For the same compound, the IC50 was 4.43 µg/mL (≈ 11.1 µM) in assay [12] (Homo sapiens, HepG2, 48 h, read-out: IC50); “Not Active” in assay [14] (mcf7); “Not Active” in [15]; “Not Active” in [17]; 8.32 µg/mL (≈ 20.8 µM) in [18] (Homo sapiens, HeLa, 48 h, read-out: IC50). Moreover, in assay [13], the inhibition at 50 µg/mL is 60%. Also, in [16], the inhibition at 25 µg/mL was 35%.

Regarding `N=C1C(=S)N(c2ccc(I)cc2)C(=O)N1c1cc(Cl)c(Cl)cc1Cl`, the zone of inhibition at 5000 µg/mL was 17 mm in assay [6]; 17 mm in [7]; 18 mm in assay [8]; 16.5 mm in assay [9]; 17 mm in [10]; 20 mm in [21]. Also, the result in assay [19] and in assay [22] was inactive. In addition, the Activity in [20] is reported as 40%.

As for `N=C1C(=S)N(c2ccc(Br)cc2)C(=O)N1c1ccc2c(c1)Cc1ccccc1-2`, the zone of inhibition at 5000 µg/mL in assay [6] was 13 mm; in assay [7], 16 mm; in assay [9] it was 14 mm; in [10], 13 mm. Besides, the outcome in assay [19], in assay [20] and in assay [22] was inactive.

`N=C1C(=S)N(c2ccc(Cl)c(Cl)c2)C(=O)N1c1ccc(Oc2ccc(N3C(=N)C(=S)N(c4ccc(Cl)c(Cl)c4)C3=O)cc2)cc1`: the zone of inhibition at 5000 µg/mL is 18 mm in assay [6], 20 mm in assay [3] (setting [25]) and 20 mm in [24]. The zone of inhibition at 1000 µg/mL in assay [1] (setting [25]) and in [5] (setting [26]) was 15 mm each time. For the same compound, the zone of inhibition at 2500 µg/mL was found to be 17 mm in assay [23], 19 mm in assay [2] (setting [25]) and 18 mm in [4] (setting [26]).

`O=C1N(c2ccc(Cl)cc2)CC(=S)N1c1ccc(Cl)cc1`: the inhibition at 100 µg/mL in assay [11] worked out at 100%. Also, the IC50 result is “Not Active” in [12] (hepg2); 9.36 µg/mL (≈ 27.8 µM) in [14] (Homo sapiens, MCF7, 48 h, read-out: IC50); “Not Active” in assay [18] (hela). Moreover, the inhibition at 50 µg/mL in [13] is 100%. Also, the inhibition at 25 µg/mL in assay [16] was 90%.
